Assays:
[1] = Selectivity index, ratio of IC50 for mouse […] cells to IC50 for bloodstream form of Trypanosoma brucei brucei Lister 427; format: toxicity; settings: read-out: Ratio IC50
[2] = Cytotoxicity against mouse […] cells assessed as reduction in cell viability after 48 hrs by MTT assay; format: cell-based
Summary of the method: (§1)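 Cells kept in RPMI1640 with 10% heat-inactivated FBS, L-glutamine, pyruvate and pen-strep at 37 °C, 5% CO2. 3000 cells per well seeded for 24 hrs, then given a range of compound concentrations (DMSO final ≤0.1%) for 48 hrs. 0.5 mg/ml MTT for 2 hrs at 37 °C, dye dissolved in DMSO, absorbance at 570 nm. Quadruplicates normalized and fitted to a dose-response curve.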

[3] = tested on: Trypanosoma brucei brucei; experiment: Anti-parasitic activity against bloodstream form of Trypanosoma brucei brucei Lister 427 after 48 hrs by MTS assay; format: functional; settings: Lister 427, 48 h
Summary of the method: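 Bloodstream-form parasites grown in HMI-9 with 10% FBS at 37 °C, 7.5% CO2. 5,000 cells per well exposed to a range of compound concentrations, 0.1% DMSO, for 48 hrs at 37 °C. MTS (5% PMS) then added for 3 hrs at 37 °C, formazan read at 490 nm. Quadruplicate data normalized and fitted to a dose-response curve for IC50.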

HEK293 = experiment: Cytotoxicity against HEK293 cells assessed as reduction in cell viability after 48 hrs by MTT assay; format: cell-based; settings: Homo sapiens, HEK293, 48 h; summary of the method: as §1
[4] = Selectivity index, ratio of IC50 for HEK293 cells to IC50 for bloodstream form of Trypanosoma brucei brucei Lister 427; format: toxicity; settings: human, read-out: Ratio IC50
[5] = tested on: Trypanosoma brucei brucei; experiment: Inhibition of tubulin polymerization in Trypanosoma brucei brucei Lister 427 incubated for 7 hrs by Western blot analysis
Summary of the method: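 Parasites treated with 0.5% DMSO or different doses of compound for 7 hrs. Cells washed in TDB buffer pH 7.4, then lysed in Pipes pH 6.8 buffer with 0.2% Triton X-100 for 5 mins at 30 °C. Supernatant (soluble) and pellet (polymerized) fractions separated by centrifugation. Lysate from equal cell numbers run on 10% SDS-PAGE, western blot with TAT-1 tubulin antibody.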

SMILES | IC50 [3] [µM] | inhibition [5] | selectivity ratio [1] | IC50 [2] [µM] | IC50 (HEK293) [µM] | selectivity ratio [4]
CN(c1ccc(NC(=O)c2cc(C(F)(F)F)cc(C(F)(F)F)c2)cc1OCc1ccc(C(F)(F)F)cc1)S(=O)(=O)Cc1ccccc1 | 3.39 |  | 86 | > 500 | 293 | > 147
CN(c1ccc(NC(=O)c2cc(C(F)(F)F)cc(C(F)(F)F)c2)cc1OCc1cccc(C(F)(F)F)c1)S(=O)(=O)Cc1ccccc1 | 2.08 |  | 29 | 69.5 | 59.8 | 33
CCS(=O)(=O)N(C)c1ccc(NC(=O)c2ccc3c(c2)OCO3)cc1OCc1cccc(C#N)c1 | 23.5 |  | > 21 | > 500 | > 500 | > 21
CCCCCCOc1cc(NC(=O)c2ccc(C(F)(F)F)cc2C(F)(F)F)ccc1N(C)S(C)(=O)=O | 30.1 |  | > 17 | > 500 | > 500 | > 17
CN(c1ccc(NC(=O)c2ccc(C(F)(F)F)cc2C(F)(F)F)cc1OCc1cccc(C(F)(F)F)c1)S(C)(=O)=O | 8.42 |  | > 59 | > 500 | 80.6 | 10
CN(c1ccc(NC(=O)c2ccc(C#N)cc2)cc1OCc1ccc(C(F)(F)F)cc1)S(=O)(=O)Cc1ccccc1 | 0.07 | Dose-dependent effect | > 7140 | > 500 | > 500 | > 7140
CCCCCCOc1cc(NC(=O)c2cc(C(F)(F)F)cc(C(F)(F)F)c2)ccc1N(C)S(=O)(=O)Cc1ccccc1 | 7.81 |  | 9 | 13.3 | 69.9 | 2

More lines, main results first:

IC50 [3] [µM] | inhibition [5] | SMILES | selectivity ratio [1] | IC50 [2] [µM] | IC50 (HEK293) [µM] | selectivity ratio [4]
8.58 |  | CN(c1ccc(NC(=O)c2cc(C(F)(F)F)cc(C(F)(F)F)c2)cc1OCc1cccc(C(F)(F)F)c1)S(C)(=O)=O | > 58 | > 500 | 54 | 6
10.5 |  | CN(c1ccc(NC(=O)c2ccc(C(F)(F)F)cc2C(F)(F)F)cc1OCc1ccccc1C(F)(F)F)S(=O)(=O)Cc1ccccc1 | > 48 | 158 | > 500 | 15
9.85 |  | CN(c1ccc(NC(=O)c2cc(C(F)(F)F)cc(C(F)(F)F)c2)cc1OCc1ccccc1C(F)(F)F)S(C)(=O)=O | > 51 | > 500 | > 500 | > 51
13 |  | Cc1ccc(C(F)(F)F)cc1COc1cc(NC(=O)c2ccc(C(F)(F)F)cc2C(F)(F)F)ccc1N(C)S(C)(=O)=O | > 38 | > 500 | 102 | 8
1.78 |  | CN(c1ccc(NC(=O)c2ccc(C(F)(F)F)cc2C(F)(F)F)cc1OCc1cccc(C(F)(F)F)c1)S(=O)(=O)Cc1ccccc1 | 99 | 20.5 | 176 | 12
> 50 |  | CN(c1ccc(NC(=O)c2cc(C(F)(F)F)cc(C(F)(F)F)c2)cc1OCc1cccc(C(=N)N)c1)S(C)(=O)=O | > 10 | > 500 | > 500 | > 10
13.3 |  | CN(c1ccc(NC(=O)c2ccc(C(F)(F)F)cc2C(F)(F)F)cc1OCc1ccccc1C(F)(F)F)S(C)(=O)=O | > 38 | > 500 | 34.8 | 3
23 |  | CCCCCCOc1cc(NC(=O)c2cc(C(F)(F)F)cc(C(F)(F)F)c2)ccc1N(C)S(C)(=O)=O | > 22 | > 500 | > 500 | > 22
> 50 |  | Cc1ccc(C)c(COc2cc(Nc3nccc(N)n3)ccc2N(C)S(C)(=O)=O)c1 | > 10 | > 500 | > 500 | > 10
15.6 |  | Cc1ccc(C(F)(F)F)cc1COc1cc(NC(=O)c2cc(C(F)(F)F)cc(C(F)(F)F)c2)ccc1N(C)S(C)(=O)=O | > 32 | > 500 | > 500 | > 32
7.13 |  | CN(c1ccc(NC(=O)c2cc(C(F)(F)F)cc(C(F)(F)F)c2)cc1OCc1ccccc1C(F)(F)F)S(=O)(=O)Cc1ccccc1 | > 70 | > 500 | > 500 | > 70

From ChEMBL document CHEMBL4020730, “Synthesis and biological evaluation of selective tubulin inhibitors as anti-trypanosomal agents” (Bioorg Med Chem, 2017)
